target: T1, MIF tautomerase activity (rhMIF) (Homo sapiens, UniProt P14174); assay: Michaelis-Menten analysis of MIF tautomerase with 4-HPP as substrate; type: biochemical; conditions: Lineweaver-Burk plots, Vmax unchanged
T1 sequence (P14174 2-115 limits assumed): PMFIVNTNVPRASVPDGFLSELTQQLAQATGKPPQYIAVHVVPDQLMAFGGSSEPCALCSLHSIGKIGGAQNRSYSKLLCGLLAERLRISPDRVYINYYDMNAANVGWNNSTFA

**Q.** For `O=C(c1cc2ccccc2o1)N1CCc2ccccc21` [Compound 23], which “mode of tautomerase inhibition” value is on record?
**A.** Its value is “competitive inhibition”.

**Q.** For `Cc1ccc2oc(=O)n(Cc3ccccc3)c2c1` [Compound 24], which “mode of tautomerase inhibition” value is on record?
**A.** Its value is “competitive inhibition”.

target: T1, MIF tautomerase activity (rhMIF); assay: 4-HPP tautomerase assay; type: biochemical; conditions: max inhibition printed in place of IC50
How it was run: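 Recombinant human MIF (purified) was pre-incubated with test compound. 4-HPP was dissolved in 50 mM ammonium acetate, pH 6.0, equilibrated to room temperature and stored at 4 °C. At 25 °C, 4-HPP was added to a cuvette of 0.435 M boric acid, pH 6.2, plus the enzyme–compound mix. A305 increase was read over 30–90 s, in triplicate. Compounds spanned a 5000-fold concentration range.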

**Q.** Which “maximal inhibition in 4-HPP tautomerase assay” value (“maximal inhibition” below) does the source give for `O=C(O)c1cccc(-c2cc[nH]n2)c1` [Compound 33] here?
**A.** The value was “max 30%”.

**Q.** With `Oc1ccc(/C=C/c2ccc3cccc(O)c3n2)cc1` [Compound 26] as the compound, how does the “maximal inhibition” value read?
**A.** Its value is “max 40%”.

**Q.** Which “maximal inhibition” value does the source give for `Oc1ccc2c(c1)oc1ccccc12` [Compound 29] here?
**A.** Its value is “max 38%”.

same assay, conditions: substrate 4-HPP; NA = measured, but not active

**Q.** For `COC(=O)C[C@H]1CC(c2ccc(O)cc2)=NO1` (racemic) [Compound 9, (S,R)-3-(4-hydroxyphenyl)-4,5-dihydro-5-isoxazole acetic acid methyl ester, reference compound], which “IC50 (µM) 4-HPP tautomerase assay” value is on record?
**A.** The value was “inactive”.

**Q.** For `Oc1c(C(Nc2cccc(F)c2)c2ccccn2)ccc2cccnc12` (stereo not drawn) [Compound 18], which “IC50 (µM) 4-HPP tautomerase assay” value is on record?
**A.** Its value is “weak tautomerase inhibitors”.

**Q.** Which “IC50 (µM) 4-HPP tautomerase assay” value does the source give for `CC(=O)Oc1ccc2nc(-c3cc4ccccc4o3)oc(=O)c2c1` [Compound 17] here?
**A.** The value was “weak tautomerase inhibitors”.

**Q.** For `Oc1ccc(/C=C/c2ccc3cccc(O)c3n2)cc1` [Compound 26], which “IC50 (µM) 4-HPP tautomerase assay” value is on record?
**A.** The value was “weak tautomerase inhibitors”.

test system: MIF tautomerase; assay: not given; conditions: covalent inhibitor; cited from earlier work

**Q.** Which tautomerase inhibitor potency does the source give for `CC(=O)N=C1C=CC(=O)C=C1` [NAPQI, N-acetyl-p-benzoquinone] here?
**A.** Its tautomerase inhibitor potency is 40 µM.

target: T2, human MIF binding to its receptor, CD74 (Homo sapiens, UniProt P14174); assay: MIF-CD74 binding assay; conditions: NA = measured, but not active
T2 sequence (P14174 2-115 limits assumed): T1 sequence (P14174 2-115 limits assumed)

**Q.** Which “IC50 (µM) MIF-CD74 binding assay” value does the source give for `O=C(O)c1cc(-n2cnnn2)ccc1O` [Compound 15] here?
**A.** The value was “very weak MIF-CD74 antagonists”.

**Q.** Which “IC50 (µM) MIF-CD74 binding assay” value does the source give for `O=c1c2ccc(F)cc2sn1-c1ccc(Cl)cc1` [Compound 32] here?
**A.** The value was “inactive”.

**Q.** Which “IC50 (µM) MIF-CD74 binding assay” value does the source give for `O=c1oc2c(O)c(O)ccc2cc1-c1nc2ccccc2s1` [Compound 11] here?
**A.** The value was “inactive”.

**Q.** For `CC(=O)Nc1cccc2ccc(-c3cnc4ccccc4c3)nc12` [Compound 28], which “IC50 (µM) MIF-CD74 binding assay” value is on record?
**A.** The value was “inactive”.

**Q.** Which “IC50 (µM) MIF-CD74 binding assay” value does the source give for `O=C(O)c1cc(-n2cnnc2)ccc1Cl` [Compound 16] here?
**A.** The value was “very weak MIF-CD74 antagonists”.
